This is an account of results in ChEMBL document CHEMBL1132986, “Novel and selective calcitonin-inducing agents” (J Med Chem, 2000).

The target in one assay is T1, Phosphodiesterase 4 (Homo sapiens, UniProt P27815+Q08499+Q07343+Q08493). As to the kind of experiment: PDE4 30 assay to measure the percent rolipram activity of the PDE4 assay at 30 micro M concentration of the compound. It is filed as protein assay. Summed up:
(§1)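 U937 PDE4 preparation, 1 µM [3H]cAMP, 37 °C, test compound at 30 µM. Activity scaled to rolipram: no rolipram inhibition = 0%, full rolipram inhibition (10 µM) = 100%.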
In the case of `CCCCn1c(=O)c2c(nc(C)n2S(=O)(=O)c2cccc3ccccc23)n(CCCC)c1=O`, the PDE4 inhibition relative to rolipram worked out at 94%.

As for `CCCCn1c(=O)c2c(nc(C)n2S(=O)(=O)c2cccc([N+](=O)[O-])c2)n(CCCC)c1=O`, the PDE4 inhibition relative to rolipram amounted to 85%.

For `CCCCn1c(=O)c2c(ncn2S(=O)(=O)c2cccs2)n(CCCC)c1=O`, the PDE4 inhibition relative to rolipram turned out to be 48%.

Turning to `CCCCn1c(=O)n(CC2CC2)c(=O)c2c1ncn2S(=O)(=O)c1ccc(OC)c(OC)c1`, the PDE4 inhibition relative to rolipram turned out to be 97%.

As for `CCCCn1c(=O)n(CC=C(C)C)c(=O)c2c1ncn2S(=O)(=O)c1ccc(OC)c(OC)c1`, the PDE4 inhibition relative to rolipram came out at 77%.

The target of the next assay is T1, Phosphodiesterase 4. As to the kind of experiment: PDE4 30 assay to measure the percent rolipram activity of the PDE4 assay at 30 uM concentration of the compound. The assay is classed as protein assay. Summed up: as §1
As to `CCCCOc1ccc(S(=O)(=O)n2cnc3c2c(=O)n(CCCC)c(=O)n3CCCC)cc1`, the PDE4 inhibition relative to rolipram is 54%.

Take `CCCCn1c(=O)c2c(ncn2S(=O)(=O)CCCC)n(CCCC)c1=O`: the PDE4 inhibition relative to rolipram is 15%.

Turning to `CCCCn1c(=O)c2c(ncn2S(=O)(=O)c2cc(C)ccc2C)n(CCCC)c1=O`, the PDE4 inhibition relative to rolipram was 92%.

`CCCCn1c(=O)c2c(ncn2S(=O)(=O)c2ccc(NO)cc2)n(CCCC)c1=O` gave a PDE4 inhibition relative to rolipram of 18%.

Compound `CCCCn1c(=O)c2c(ncn2S(=O)(=O)c2cccc([N+](=O)[O-])c2)n(CCCC)c1=O` gave a PDE4 inhibition relative to rolipram of 37%.

Turning to `CCCCn1c(=O)c2c(ncn2S(=O)(=O)c2ccccc2F)n(CCCC)c1=O`, the PDE4 inhibition relative to rolipram stood at 53%.

As to `CCCCn1c(=O)c2c(ncn2S(=O)(=O)c2ccc(OC(F)(F)F)cc2)n(CCCC)c1=O`, the PDE4 inhibition relative to rolipram was determined as 0%.

`CCCCn1c(=O)c2c(ncn2S(=O)(=O)c2ccccc2)n(CCCC)c1=O` had a PDE4 inhibition relative to rolipram of 5%.

`CCCCn1c(=O)c2c(ncn2S(=O)(=O)c2cc(F)ccc2C)n(CCCC)c1=O` returned a PDE4 inhibition relative to rolipram of 86%.

The compound `CCCCn1c(=O)c2c(ncn2S(=O)(=O)CCC)n(CCCC)c1=O` displayed a PDE4 inhibition relative to rolipram of 54%.

`CCCCn1c(=O)c2c(ncn2S(=O)(=O)c2ccc(OC)cc2)n(CCCC)c1=O` had a PDE4 inhibition relative to rolipram of 49%.

For the compound `CCCCCCCCS(=O)(=O)n1cnc2c1c(=O)n(CCCC)c(=O)n2CCCC`, the PDE4 inhibition relative to rolipram is 12%.

The next assay deals with Rattus norvegicus. As to the kind of experiment: The compound was tested for its bone protection activity at 30 mg/kg/day by intra peritoneal administration. It is filed as functional. A digest of the protocol: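 Mature female Sprague-Dawley rats, bilaterally ovariectomized or sham-operated, 4-5 days recovery; compound in 1% Tween 80 in saline, i.p. 30 mg/kg/day for 4 weeks; 7-8 rats per group. Proximal tibia trabecular BMD by QCT under ketamine/xylazine/acepromazine; % protection with OVX = 0%, sham = 100%; p < 0.05.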
Take `CCCCn1c(=O)c2c(ncn2S(=O)(=O)CCCC)n(CCCC)c1=O`: the Protection was determined as 23%.

Turning to `CCCCn1c(=O)c2c(ncn2S(=O)(=O)c2cccc([N+](=O)[O-])c2)n(CCCC)c1=O`, the Protection was determined as 30%.

The test system of the next assay is C3 cells. As to the kind of experiment: Calcitonin (CT) secretion/RIA assay to measure the ability of compound to increase cellular levels and secretion of human CT.
On to `CCCCOc1ccc(S(=O)(=O)n2cnc3c2c(=O)n(CCCC)c(=O)n3CCCC)cc1`, for which the CTS is recorded as 5.

Take `CCCCn1c(=O)c2c(ncn2S(=O)(=O)CCCC)n(CCCC)c1=O`: the CTS was 4.7.

Regarding `CCCCn1c(=O)c2c(ncn2S(=O)(=O)c2cc(C)ccc2C)n(CCCC)c1=O`, the CTS is given as 6.6.

As to `CCCCn1c(=O)c2c(ncn2S(=O)(=O)c2ccc(NO)cc2)n(CCCC)c1=O`, the CTS was 5.6.

For the compound `CCCCn1c(=O)c2c(nc(C)n2S(=O)(=O)c2cccc3ccccc23)n(CCCC)c1=O`, the CTS was found to be 2.2.

Regarding `CCCCn1c(=O)c2c(ncn2S(=O)(=O)c2cccc([N+](=O)[O-])c2)n(CCCC)c1=O`, the CTS is on record as 2.9.

For `CCCCn1c(=O)c2c(nc(C)n2S(=O)(=O)c2cccc([N+](=O)[O-])c2)n(CCCC)c1=O`, the CTS was determined as 3.7.

Turning to `CCCCn1c(=O)c2c(ncn2S(=O)(=O)c2ccccc2F)n(CCCC)c1=O`, the CTS is reported as 1.7.

Take `CCCCn1c(=O)c2c(ncn2S(=O)(=O)c2ccc(OC(F)(F)F)cc2)n(CCCC)c1=O`: the CTS is reported as 4.9.

Turning to `CCCCn1c(=O)c2c(ncn2S(=O)(=O)c2cccs2)n(CCCC)c1=O`, the CTS was determined as 2.9.

With `CCCCn1c(=O)n(CC2CC2)c(=O)c2c1ncn2S(=O)(=O)c1ccc(OC)c(OC)c1`, the CTS was 0.7.

`CCCCn1c(=O)c2c(ncn2S(=O)(=O)c2ccccc2)n(CCCC)c1=O`: the CTS is 3.9.

For the compound `CCCCn1c(=O)c2c(ncn2S(=O)(=O)c2cc(F)ccc2C)n(CCCC)c1=O`, the CTS was 6.6.

As for `CCCCn1c(=O)n(CC=C(C)C)c(=O)c2c1ncn2S(=O)(=O)c1ccc(OC)c(OC)c1`, the CTS was found to be 3.7.

Consider `CCCCn1c(=O)c2c(ncn2S(=O)(=O)CCC)n(CCCC)c1=O`, for which the CTS is recorded as 2.2.

Regarding `CCCCn1c(=O)c2c(ncn2S(=O)(=O)c2ccc(OC)cc2)n(CCCC)c1=O`, the CTS is 4.6.

Turning to `CCCCCCCCS(=O)(=O)n1cnc2c1c(=O)n(CCCC)c(=O)n2CCCC`, the CTS is recorded as 4.7.

For another assay, the system named is C3 cells. The experiment in a line: CT-luci reporter gene assay to measure the ability to increase transcription of a […] linked to the human CT gene. (A reporter such as luciferase makes a cellular process visible.)
`CCCCOc1ccc(S(=O)(=O)n2cnc3c2c(=O)n(CCCC)c(=O)n3CCCC)cc1`: the TAR is 2.2.

`CCCCn1c(=O)c2c(ncn2S(=O)(=O)c2ccc(NO)cc2)n(CCCC)c1=O`: the TAR is 2.

For the compound `CCCCn1c(=O)c2c(nc(C)n2S(=O)(=O)c2cccc3ccccc23)n(CCCC)c1=O`, the TAR turned out to be 1.7.

`CCCCn1c(=O)c2c(nc(C)n2S(=O)(=O)c2cccc([N+](=O)[O-])c2)n(CCCC)c1=O` gave a TAR of 1.8.

In the case of `CCCCn1c(=O)c2c(ncn2S(=O)(=O)c2ccc(OC(F)(F)F)cc2)n(CCCC)c1=O`, the TAR amounted to 2.

`CCCCn1c(=O)c2c(ncn2S(=O)(=O)c2cccs2)n(CCCC)c1=O`: the TAR is 2.2.

Compound `CCCCn1c(=O)n(CC2CC2)c(=O)c2c1ncn2S(=O)(=O)c1ccc(OC)c(OC)c1` had a TAR of 2.8.

In the case of `CCCCn1c(=O)n(CC=C(C)C)c(=O)c2c1ncn2S(=O)(=O)c1ccc(OC)c(OC)c1`, the TAR amounted to 2.8.

The next assay deals with C3 cells. The description is as above. This is another data set of the same source.
Consider `CCCCn1c(=O)c2c(ncn2S(=O)(=O)CCCC)n(CCCC)c1=O`, for which the TAR was 2.

Compound `CCCCn1c(=O)c2c(ncn2S(=O)(=O)c2cc(C)ccc2C)n(CCCC)c1=O` returned a TAR of 2.6.

`CCCCn1c(=O)c2c(ncn2S(=O)(=O)c2cccc([N+](=O)[O-])c2)n(CCCC)c1=O`: the TAR is listed as 2.

Compound `CCCCn1c(=O)c2c(ncn2S(=O)(=O)c2ccccc2F)n(CCCC)c1=O` had a TAR of 2.

Take `CCCCn1c(=O)c2c(ncn2S(=O)(=O)c2ccccc2)n(CCCC)c1=O`: the TAR is 1.9.

As to `CCCCn1c(=O)c2c(ncn2S(=O)(=O)c2cc(F)ccc2C)n(CCCC)c1=O`, the TAR is listed as 2.8.

Consider `CCCCn1c(=O)c2c(ncn2S(=O)(=O)CCC)n(CCCC)c1=O`, for which the TAR was 2.3.

Compound `CCCCn1c(=O)c2c(ncn2S(=O)(=O)c2ccc(OC)cc2)n(CCCC)c1=O` gave a TAR of 1.9.

Compound `CCCCCCCCS(=O)(=O)n1cnc2c1c(=O)n(CCCC)c(=O)n2CCCC` came in with a TAR of 2.1.
